# Screens: PubChem BioAssay, several laboratories
# In the library only some 3.2% were active in any assay of this set; here they are far more common.
# DAX1 inh-1: DAX1 (NR0B1) inhibitors, primary screen, cell-based, HEK293, Gal4-DAX1, luciferase luminescence; Nuclear receptor subfamily 0 group B member 1 (Homo sapiens), P51843; HEK293 Gal4-DAX1 luciferase reporter; inhibition, % at 6.75 µM; 340,000 tested, 0.99% active; AID 504766, 2011;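 active = inhibition above the mean over all tested compounds plus 3 SD, cut at about 4.2% in these data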;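 note: 0% = DAX1-transfected cells with DMSO and 100% = empty-vector control cells with DMSO; inhibition shows as a rise in luminescence from relieved DAX1 repression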
# Target sequence (P51843 207-470 limits assumed): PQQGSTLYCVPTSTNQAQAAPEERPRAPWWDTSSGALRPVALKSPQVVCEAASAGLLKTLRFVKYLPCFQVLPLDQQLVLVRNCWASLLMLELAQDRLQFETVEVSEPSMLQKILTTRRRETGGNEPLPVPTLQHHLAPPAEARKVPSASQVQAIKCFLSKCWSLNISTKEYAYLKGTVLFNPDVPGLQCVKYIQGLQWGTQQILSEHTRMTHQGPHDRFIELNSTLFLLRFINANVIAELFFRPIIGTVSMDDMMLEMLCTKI
# NR2E3 ag-1: NR2E3 agonists in two-hybrid cells, primary screen, cell-based, luminescence, CHO-S, Gal4-NCOR/VP16-NR2E3 | Photoreceptor-specific nuclear receptor (Homo sapiens), Q9Y5X4 | luciferase | inhibition of corepressor binding, % at 3.98 µM | 360,000 tested, 0.35% active | AID 602229, 2012;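 active = inhibition above the mean of all tested compounds plus 3 SD, cut at about 70% in these data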;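 note: 0% = DMSO with NR2E3 transfected cells and 100% = cells lacking NR2E3 construct; higher means lower luciferase signal from less NR2E3 corepressor binding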
# SMARCA2 activ: SMARCA2 (BRM) function activators, primary screen, cell-based, luminescence, high throughput; AID 652017, 2013; MG213 cells, MMTV-luciferase reporter, dexamethasone, overnight; activation, % at 9.1 µM; 370,000 tested, 1% active; in the data active = activation above about 7.8%;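 note: 0% = vehicle wells and 100% = reference activator wells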
# JMJD2C inh: inhibitors of GASC-1 histone demethylase, primary screen, biochemical, fluorescence, DELFIA europium | Lysine-specific demethylase 4C (Homo sapiens), Q9H3R0 | GST-JMJD2C(1-420) H3K9me3 demethylation | inhibition, % at 2.35 µM | 330,000 tested, 0.069% active;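 active = more than half of a compound's replicate wells show inhibition beyond 50%, single wells judged on their own value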;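 note: signal counts dimethyl H3K9 product captured on neutravidin plate; 0% = median of DMSO wells and 100% = 0.3 times that DMSO median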
# Target sequence (Q9H3R0 1-420 limits assumed): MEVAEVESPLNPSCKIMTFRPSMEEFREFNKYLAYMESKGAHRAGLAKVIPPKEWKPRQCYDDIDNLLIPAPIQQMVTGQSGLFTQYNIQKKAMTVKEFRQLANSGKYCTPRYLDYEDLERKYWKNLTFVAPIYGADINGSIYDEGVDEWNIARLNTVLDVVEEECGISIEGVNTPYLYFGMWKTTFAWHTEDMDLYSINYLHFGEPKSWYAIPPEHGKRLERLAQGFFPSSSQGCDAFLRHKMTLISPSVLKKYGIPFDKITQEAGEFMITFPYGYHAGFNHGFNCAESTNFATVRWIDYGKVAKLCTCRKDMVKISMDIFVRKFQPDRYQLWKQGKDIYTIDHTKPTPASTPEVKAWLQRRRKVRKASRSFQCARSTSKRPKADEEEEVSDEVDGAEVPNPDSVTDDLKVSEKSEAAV
# NR2E3 ag-2: inhibitors of NR2E3-RetCOR corepressor binding, primary screen, NR2E3 agonist project, biochemical, TR-FRET, GST-NR2E3, biotin-RetCOR. 320,000 tested, 0.12% active. 1536-well. inhibition of corepressor binding, % at 4.78 µM;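 active = percent inhibition above the cutoff of mean plus 3 SD of all tested compounds, set per screening campaign, cut at about 20% in these data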;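 note: 0% = DMSO wells and 100% = biotin wells as full block of FRET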
#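 System: GST-tagged NR2E3 plus biotinylated RetCOR corepressor; Amount: 1.35 nM GST-tagged NR2E3 final; Dosing: single nominal compound dose of 4.8 µM; Schedule: 5 h incubation at 4 °C; Technique: TR-FRET with europium anti-GST and streptavidin-D2, 340 nm excitation; Controls: biotin wells as high control, 0.6% DMSO wells as low control.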
# DAX1 inh-2: DAX1 (NR0B1) inhibitors on StAR promoter, primary screen, cell-based, luminescence, SF-1 (NR5A1), full-length DAX-1; HEK293T StAR-luciferase reporter, SF-1/DAX-1 repression relief; inhibition, % at 6.8 µM; AID 652010, 2013; 370,000 tested, 1.1% active;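 active = inhibition above the mean over all tested compounds plus 3 SD, cut at about 3.6% in these data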;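 note: 0% = DAX-1 cells with DMSO and 100% = cells lacking DAX-1 with DMSO; higher inhibition means more luminescence from relief of DAX-1 repression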
# NR2E3 ag conf: NR2E3 agonist confirmation in cells, cell-based, luminescence, CHO-S two-hybrid; shares compounds with NR2E3 ag-1; 2,300 tested, 51% active; inhibition, % at 3.98 µM; CHO-S mammalian two-hybrid NR2E3-NCOR, luciferase luminescence; AID 624378, 2012;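 active = average inhibition above a cutoff equal to the mean inhibition of all tested compounds plus one SD, cut at about 70% in these data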;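 note: 0% = DMSO in NR2E3 cells and 100% = DMSO in cells lacking NR2E3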
# VP16 counter: GAL4-VP16 reporter modulators, confirmation, counter-screen for NR2E3 agonist project, cell-based, luminescence, CHO-S, high throughput; shares compounds with NR2E3 ag-1; CHO-S GAL4-VP16 luciferase reporter; inhibition, % at 3.98 µM; 2,300 tested, 29% active;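 active = mean inhibition above a cutoff equal to the average over all tested compounds plus one standard deviation, cut at about 70% in these data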;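 note: luciferase from a UAS reporter driven by GAL4-VP16 transactivation; 0% = DMSO with VP16-transfected cells and 100% = DMSO with cells lacking VP16; higher means less reporter light so more repression of VP16 activity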
# * hit, by the source's call; ? = inconclusive; / = not tested or not shown; ! = a repeat was not active.
SMILES,DAX1 inh-1,NR2E3 ag-1,SMARCA2 activ,JMJD2C inh,NR2E3 ag-2,DAX1 inh-2,NR2E3 ag conf,VP16 counter
C=CCN1[C@H](Cc2ccccc2)COc2cccc(N3CCSCC3)c2S1(=O)=O,/,/,0.0,/,/,-0.6,/,/
O=C(c1ccc(CSc2nc3ccncc3[nH]2)cc1)N1CCN(c2cccc(Cl)c2)CC1,-3.2,87.9*,-9.0,9.2,2.1,-4.8,97.5*,69.3
CC(Oc1ccc(Cl)cc1Cl)c1nc(-c2ccc(NC(=O)c3ccncc3)cc2)no1 (stereo not given),-3.8,50.6,-6.2,-3.7,-3.4,-3.4,77.6*,72.2*
O[C@H](COc1ccccc1)CN1CCC(C(O)(c2ccccc2)c2ccccc2)CC1,/,/,-3.7,/,/,1.4,/,/
c1ccc(CNc2ncnc3ccccc23)cc1,-1.9,79.9*!,-4.7,-4.6,-0.4,-3.1,72.4*,71.1*
COC(=O)[C@]12C[C@H](CC(=O)NCCCCc3ccccc3)C(=O)N(CCC3=CCCCC3)C1=C[C@H](C(C)C)O[C@@H]2C1CC1,/,/,-4.7,/,/,0.4,/,/
CCN1CCN(S(=O)(=O)c2ccc(Cl)c(C(=O)N(C)Cc3cccc(Cl)c3Cl)c2)CC1,-1.8,6.8,-2.6,0.4,1.0,-1.9,/,/
CC1CCN(c2ccc(S(=O)(=O)N3CCC(C)CC3)cc2N)CC1,-0.8,100.0*,-4.9,8.8,-0.8,-0.5,87.4*,72.1*
CC(C)[C@H](NC(=O)C1CCCC1)C(=O)N1CCC[C@H]1C(=O)NCCc1ccccc1Cl,/,/,-0.7,/,/,-0.3,/,/
Cc1[nH]c2ccccc2c1/C=N/NC(=O)c1cccc([N+](=O)[O-])c1,/,-0.5,-0.7,-22.3,-2.3,0.1,/,/
Cc1nc(NCc2ccc3c(c2)OCO3)c2oc3ccccc3c2n1,-0.9,57.5,-5.3,-2.2,-0.5,-0.5,50.3,31.7
O=C(Nc1nc2ncccn2c1-c1ccc(F)c(F)c1)c1ccccc1,/,/,-2.4,/,/,-1.7,/,/
CCCCNC(=O)C[C@@H]1C(=O)N(Cc2ccc(OC)cc2)C2=CCN(C(=O)OC(C)(C)C)C[C@]21C(=O)OCC,/,/,-1.5,/,/,-0.6,/,/
CC(C)NC(=S)N/N=C1\CCCCC1C1CCCCC1 (stereo not given),1.2,67.1,0.1,2.3,0.8,0.3,-15.8,-0.1
Cc1ccc(C(=O)C2=C(O)C(=O)N(CCN3CCOCC3)C2c2ccccn2)o1 (stereo not given),/,/,/,-29.3,/,/,/,/
Cc1ccc(S(=O)(=O)N2[C@@H](c3ccc(F)cc3)C(C(=O)O)=CC[C@H]2c2ccc(C(C)C)cc2)cc1,0.4,72.9*,-1.6,-4.1,1.8,0.3,29.6,49.6
CC(C)(C)c1ccc(S(=O)(=O)N2CCC(C(=O)N3CCN(C4CCCCC4)CC3)CC2)cc1,/,/,-5.1,/,/,-0.8,/,/
Cc1cc(SCC(=O)c2ccc(Cl)cc2)nc(=O)[nH]1,0.7,-212.7,3.5,6.1,1.6,3.2,/,/
CCOc1ccc(-c2cccc(NS(=O)(=O)c3cc([N+](=O)[O-])ccc3Cl)c2)nn1,-1.2,53.2,1.0,8.5,-3.1,1.4,17.9,-3.6
CCC(=O)Nc1ccc(NC(=S)NC(=O)c2cc3ccccc3o2)cc1,-0.2,-21.7,1.8,-20.5,-4.1,-0.7,/,/
CCc1[nH]nc(C(=O)NC2CCCc3c2cnn3-c2cc(C)cc(C)c2)c1C (stereo not given),-0.2,61.4,2.7,10.1,1.6,2.6,54.3,-7.5
C=C(C)[C@@H]1CC2=C(OC)C(CC=C(C)C)(CC=C(C)C)C(=O)C(C(=O)c3ccccc3)=C2O1,/,/,2.0,/,/,-0.2,/,/
C[C@@H]1COc2cccc(F)c2S(=O)(=O)N1C,/,/,-0.7,/,/,0.8,/,/
Cc1cc(=O)[nH]c(SCc2nnnn2-c2ccc(Cl)cc2)n1,0.8,9.4,0.9,11.0,-1.4,-0.7,/,/
CC(=O)N1c2ccc(S(=O)(=O)N3CCC(C(=O)Nc4cccc(C(F)(F)F)c4)CC3)cc2CC1C (stereo not given),-1.1,58.5,-2.1,-0.4,-1.3,-0.8,61.3,43.9
SMILES,DAX1 inh-1,NR2E3 ag-1,SMARCA2 activ,JMJD2C inh,NR2E3 ag-2,DAX1 inh-2,NR2E3 ag conf,VP16 counter
CCOC(=O)c1cnc(-n2nc(C)cc2C)nc1NCc1ccccc1,-1.9,93.5*,-3.8,?,3.6,-2.5,14.2,-0.4
O=C(CSc1ccc(-c2ccc(F)cc2)nn1)N1CCCc2ccccc21,-1.2,57.6,-2.3,5.0,1.5,0.5,-6.9,-26.2
C[C@H](O)[C@@H]1CN2CCc3c([nH]c4c(-c5ccccc5)cccc34)[C@@H]2C[C@@H]1N(C)CC1CCCCC1,/,/,-3.3,/,/,-0.1,/,/
O=Nc1ccc(O)c2ncccc12,-2.5,55.5,-6.2,2.2,-5.2,-2.9,58.0,21.0
Cc1ccc(-c2nnc(SCc3ccc([N+](=O)[O-])cc3)n2-c2ccccc2)cc1,/,/,-3.7,/,/,0.5,/,/
Cc1ccc(-c2nc(CSCC(=O)N3CCN(c4ccccn4)CC3)c(C)o2)cc1,-6.4,82.8*,-3.1,6.2,-0.4,-3.2,87.3*,76.4*
O=C(Nc1ccc(F)cc1)Nc1cc(OCC(F)(F)F)cc(OCC(F)(F)F)c1,-4.3,49.4,-11.3,-10.9,-1.9,-3.9,97.6*,85.1*
Cc1csc2c(N3CCN(C(=S)Nc4ccc(F)cc4F)CC3)ncnc12,-3.4,90.2*,-4.0,3.5,3.0,-0.6,97.1*,87.7*
CCC(C)C(=O)Nc1cc(Cl)ccc1C(=O)O (stereo not given),-1.1,-12.6,-0.9,7.5,1.9,-0.1,/,/
Cc1ccc(S(=O)(=O)n2ccc3c(OCCOCCSCC(NC(=O)OC(C)(C)C)C(=O)O)cccc32)cc1 (stereo not given),0.1,5.8,-4.0,2.3,2.3,-0.2,/,/
Cn1cccc1C(=O)NCCc1ccccc1,0.3,-93.4,5.9,3.2,0.3,2.3,/,/
OCCCCCNc1ncnc2ccccc12,-1.9,79.3*,-1.0,-6.3,1.3,-2.7,68.0,61.5
CCN1/C(=C/c2ccc3ccccc3[n+]2CC)C=Cc2ccccc21,-4.6,88.5*,-5.0,-3.5,-9.3,-2.6,98.0*,87.6*
NC1=C(Br)C(=O)c2ncccc2C1=O,-6.5,98.6*,-12.6,/,/,-6.2,92.4*,50.6
OC(Cc1ccnc2ccccc12)C(Cl)(Cl)Cl (stereo not given),-3.2,68.9,-4.9,/,/,-2.8,59.1,59.6
Cc1ccc(OCc2cc(C(=O)NC3CCCCC3)no2)cn1,-1.3,82.7*,-4.3,-18.8,-1.3,-0.8,59.4,55.1
